According to ChEMBL document CHEMBL6115033, “Discovery of a Pyrazolopyridinone-Based MYC Inhibitor That Selectively Engages Intracellular c-MYC and Disrupts MYC-MAX Heterodimerization” (J Med Chem, 2025):
The source made the active and inactive calls. The calls are words filed in the database; no cut-off is given here.

Assays:
[1] = target: c-Myc/c-Max (Homo sapiens) (UniProt P01106+P61244); test: Disruption of MYC-MAX interaction in human MDA-MB-468 cells at 25 uM incubated for 3 to 12 hrs by Western blot analysis; format: cell-based; details: time 3-12 hrs
Chain of c-Myc/c-Max (Homo sapiens) (P01106 whole entry): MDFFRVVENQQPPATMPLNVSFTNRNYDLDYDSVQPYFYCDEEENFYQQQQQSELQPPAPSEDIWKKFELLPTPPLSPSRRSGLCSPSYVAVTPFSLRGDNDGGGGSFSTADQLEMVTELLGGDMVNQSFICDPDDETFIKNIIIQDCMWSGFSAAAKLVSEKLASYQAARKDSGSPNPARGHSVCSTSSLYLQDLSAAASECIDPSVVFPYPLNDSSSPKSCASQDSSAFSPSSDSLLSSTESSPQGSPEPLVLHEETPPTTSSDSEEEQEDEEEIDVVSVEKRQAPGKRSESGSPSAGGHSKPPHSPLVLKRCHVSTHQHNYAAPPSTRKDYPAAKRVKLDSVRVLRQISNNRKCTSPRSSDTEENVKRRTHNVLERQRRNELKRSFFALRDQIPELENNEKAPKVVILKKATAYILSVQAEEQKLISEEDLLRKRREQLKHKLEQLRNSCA
Chain of c-Myc/c-Max (Homo sapiens) (P61244 2-160 partner limits assumed): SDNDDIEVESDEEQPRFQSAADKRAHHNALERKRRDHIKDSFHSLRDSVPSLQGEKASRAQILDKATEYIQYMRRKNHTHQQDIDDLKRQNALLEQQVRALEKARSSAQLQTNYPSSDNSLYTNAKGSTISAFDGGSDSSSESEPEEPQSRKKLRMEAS
Procedure, shortened: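 Cells were given 25 µM or DMSO for 0, 3, 5 and 12 h. Cytoplasmic and nuclear lysate fractions were pooled. 2 mg protein was immunoprecipitated with MYC antibody overnight, then protein A/G beads for 4 h at 4 °C. Bound MAX was detected by western blot and quantified relative to MYC; MAX input was also measured.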

P493-6 [2] = test: Induction of apoptosis in human P493-6 cells assessed as effect on cleaved PARP level at 50 uM incubated for 24 hrs
MDA-MB-468 [3] = test: Downregulation of E2F1 mRNA expression in human MDA-MB-468 cells at 25 uM incubated for 12 hrs by qRT-PCR analysis; format: functional, cell-based
Procedure, shortened: (§1)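 Cells (500,000/well) were cultured with or without 25 µM for the indicated time. Total RNA was extracted with TRIzol and reverse-transcribed. qPCR used SYBR green with target-gene primers, reported as ΔΔCT.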

MDA-MB-468 [4] = test: Downregulation of MYC level in human MDA-MB-468 cells at 25 uM by Western blot analysis; format: functional, cell-based; details: time 9-24 hrs
Procedure, shortened: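 MDA-MB-468 cells were exposed to 25 µM over a time course of up to 24 h. MYC and FBXW7 were read by western blot.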

MDA-MB-468 [5] = test: Antitumor activity against human MDA-MB-468 cells xenografted in mouse assessed as reduction in mYC expression at 10 mg/kg, sc measured at 14 to 26 days by IHC analysis; details: time 14-26 day
[6] = Induction of apoptosis in human P493-6 cells assessed as late apoptotic cells at 25 uM incubated for 24 hrs by Annexin V/PI staining based flow cytometry analysis (reference value: 6.52 %); format: functional
MDA-MB-468 [7] = test: Downregulation of CCNA2 mRNA expression in human MDA-MB-468 cells at 25 uM incubated for 12 hrs by qRT-PCR analysis; format: functional, cell-based; procedure, shortened: as §1
MCF7 [8] = test: Induction of apoptosis in human MCF7 cells cultured as 3D spheroids assessed as inhibition of cell growth incubated for 5 days; format: functional, cell-based; details: time 5.0 day
Procedure, shortened: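 Cells plated at 4000 per well in low-attachment 24-well plates and grown in Mammocult medium for 48 h to form mammospheres. Spheres then exposed to 25 uM compound for 5 days, with untreated control wells. Read-out was imaging of the mammospheres formed.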

MDA-MB-468 [9] = test: Antitumor activity against human MDA-MB-468 cells xenografted in mouse assessed as tumor growth inhibition at 10 mg/kg, po measured at 14 to 26 days by elliptical measurement method based caliper analysis; format: functional, organism-based; details: time 14-26 day
[10] = target: Myc proto-oncogene protein (Homo sapiens) (UniProt P01106); test: Binding affinity to MYC in human P493-6 cells assessed as thermal stabilization by measuring melting temperature at 25 uM measured for 2 hrs by CETSA analysis (reference value: 42 degreeC)
Chain of Myc proto-oncogene protein (Homo sapiens) (P01106 whole entry): as the sequence (P01106 whole entry) above

P493-6 [11] = test: Downregulation of MYC level in human P493-6 cells measured at 20 to 60 mins by Western blot analysis; format: functional, cell-based; details: time 20-60 min
Procedure, shortened: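 Cells were pretreated with 25 µM or DMSO for 3 h, then given 50 µg/mL cycloheximide for the indicated times. MYC was measured by western blot, and half-life came from a one-phase exponential decay fit.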

MCF7 [12] = test: Antiproliferative activity against human MCF7 cells assessed as cell viability incubated for 96 hrs by MTT assay; format: functional, cell-based; details: MCF7, 96 h
Procedure, shortened: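 Adherent cells (2000/well) attached overnight, then exposed to compounds at 0.14–100 µM for 96 h in DMEM with 10% FBS. MTT at 0.5 mg/mL for 4 h in the dark, formazan dissolved in DMSO, absorbance at 570 nm. Compounds were freshly prepared in DMSO, with DMSO below 1%.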

[13] = target: Myc proto-oncogene protein (Homo sapiens) (UniProt P01106); test: Binding affinity to MYC in human P493-6 cells assessed as thermal stabilization by measuring melting temperature at 25 uM measured for 2 hrs by CETSA analysis
P493-6 [14] = test: Downregulation of SKP2 mRNA expression in human P493-6 cells at 25 uM incubated for 12 hrs by qRT-PCR analysis; format: functional, cell-based
Procedure, shortened: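 P493-6 cells seeded at 500,000 per well and cultured with or without 25 uM compound for the indicated time. Total RNA extracted with TRIzol. Reverse transcription at 25 °C for 10 min, 37 °C for 120 min, then 85 °C for 5 min. SYBR green qPCR used primers for MYC target genes. Relative mRNA expressed as ΔΔCT.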

MDA-MB-468 [15] = test: Downregulation of MYC level in human MDA-MB-468 cells at 50 uM incubated for 24 hrs in presence of MG132 by Western blot analysis; format: functional, cell-based; details: in the assay text read “Stabilization of MYC protein level” for “Downregulation of MYC level”
Procedure, shortened: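 MDA-MB-468 cells were pretreated with 30 µM MG132 for 1 h, then exposed to graded concentrations or DMSO for 24 h. MYC was read by western blot.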

Activity [1]: Active
Tm [10]: 38 °C
IC50 (MCF7 [12]): 39.4 µM
Tm [13]: 35 °C
SMILES: N#Cc1cc2c(-c3ccc(Cl)cc3)nn(-c3ccccc3)c2[nH]c1=O
Activity (P493-6 [2]): Active
Activity (MDA-MB-468 [3]): Active
Activity (MDA-MB-468 [4]): Time-dependent-effect
Activity (MDA-MB-468 [5]): Active
Activity [6]: 11.3%
Activity (MDA-MB-468 [7]): Active
Activity (MCF7 [8]): Active
TGI (MDA-MB-468 [9]): Active
Activity (P493-6 [11]): Active
Activity (P493-6 [14]): Active
Activity (MDA-MB-468 [15]): Active
